Results as given in ChEMBL document CHEMBL5247578, “Effective synthesis of benzimidazoles-imidazo[1,2-a]pyrazine conjugates: A comparative study of mono-and bis-benzimidazoles for antitumor activity” (Eur J Med Chem, 2019).

What was measured:
[1] = n-Octanol/phosphate buffer partition coefficient, logP of the compound at pH 7.4 incubated for 85 mins by shake-flask method; format: physicochemical
In short: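 Octanol–water partition by shake-flask: n-octanol with 0.15 M phosphate buffer pH 7.4 at 10:1 volumes. Buffer-phase absorbance read before mixing, then shaken 50 min and centrifuged at 2500 rpm for 35 min. Buffer absorbance read again; P = (Ai−Af)/Af × Vw/Vo.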

SK-MEL-5 = experiment: Antiproliferative activity against human SK-MEL-5 cells assessed as cell growth inhibition at 10 uM incubated for 48 hrs by sulforhodamine B assay relative to control; format: functional
In short: (§1)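 NCI-60 single-dose screen at 10^-5 M. Cells grown in RPMI 1640 with 5% FBS and 2 mM L-glutamine, plated at 5,000–40,000 cells/well, and preincubated 24 h. Drug (DMSO stock) added and incubated 48 h at 37 °C, 5% CO2. Adherent cells fixed with cold TCA, stained with 0.4% SRB in 1% acetic acid, dye solubilized in 10 mM trizma base, A515 read. Percent growth taken against time-zero and untreated control.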

MOLT-4 = experiment: Antiproliferative activity against human MOLT-4 cells assessed as cell growth inhibition at 10 uM incubated for 48 hrs by sulforhodamine B assay relative to control; format: functional; in short: as §1
HL-60 = experiment: Antiproliferative activity against human HL-60 cells assessed as cell growth inhibition at 10 uM incubated for 48 hrs by sulforhodamine B assay relative to control; format: functional
In short: (§2)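 NCI-60 one-dose prescreen at 10^-5 M. Cells grown in RPMI 1640 with 5% FBS and 2 mM glutamine, preincubated 24 h, then exposed 48 h at 37 °C. Adherent lines TCA-fixed, SRB-stained, A515 read. Growth percent relative to time-zero and control; negative values mean cell kill.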

MDA-MB-468 = experiment: Antiproliferative activity against human MDA-MB-468 cells assessed as cell growth inhibition at 10 uM incubated for 48 hrs by sulforhodamine B assay relative to control; format: functional; in short: as §1
NCI-H23 = experiment: Antiproliferative activity against human NCI-H23 cells assessed as cell growth inhibition at 10 uM incubated for 48 hrs by sulforhodamine B assay relative to control; format: functional; in short: as §1
NCI-H522 = experiment: Antiproliferative activity against human NCI-H522 cells assessed as cell growth inhibition at 10 uM incubated for 48 hrs by sulforhodamine B assay relative to control; format: functional; in short: as §1
KM12 = experiment: Antiproliferative activity against human KM12 cells assessed as cell growth inhibition at 10 uM incubated for 48 hrs by sulforhodamine B assay relative to control; format: functional; in short: as §1
HCT-116 = experiment: Antiproliferative activity against human HCT-116 cells assessed as cell growth inhibition at 10 uM incubated for 48 hrs by sulforhodamine B assay relative to control; format: functional; in short: as §2
BT-549 = experiment: Antiproliferative activity against human BT-549 cells assessed as cell growth inhibition at 10 uM incubated for 48 hrs by sulforhodamine B assay relative to control; format: functional
In short: (§3)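 Single-dose NCI-60 prescreen at 10^-5 M. Cells in RPMI 1640 with 5% FBS and 2 mM L-glutamine, seeded 5,000–40,000 cells/well with 24 h preincubation, then drug exposure for 48 h at 37 °C under 5% CO2. Growth read by SRB staining of TCA-fixed cells at 515 nm against time-zero and untreated controls. Negative growth values denote cell kill.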

NCI-H226 = experiment: Antiproliferative activity against human NCI-H226 cells assessed as cell growth inhibition at 10 uM incubated for 48 hrs by sulforhodamine B assay relative to control; format: functional; in short: as §1
A549 = experiment: Antiproliferative activity against human A549 cells assessed as cell growth inhibition at 10 uM incubated for 48 hrs by sulforhodamine B assay relative to control; format: functional; in short: as §3
LOX IMVI = experiment: Antiproliferative activity against human LOX IMVI cells assessed as cell growth inhibition at 10 uM incubated for 48 hrs by sulforhodamine B assay relative to control; format: functional; in short: as §1
HOP-92 = experiment: Antiproliferative activity against human HOP-92 cells assessed as cell growth inhibition at 10 uM incubated for 48 hrs by sulforhodamine B assay relative to control; format: functional; in short: as §2
SNB-75 = experiment: Antiproliferative activity against human SNB-75 cells assessed as cell growth inhibition at 10 uM incubated for 48 hrs by sulforhodamine B assay relative to control; format: functional; in short: as §1
SN12C = experiment: Antiproliferative activity against human SN12C cells assessed as cell growth inhibition at 10 uM incubated for 48 hrs by sulforhodamine B assay relative to control; format: functional; in short: as §1
SR = experiment: Antiproliferative activity against human SR cells assessed as cell growth inhibition at 10 uM incubated for 48 hrs by sulforhodamine B assay relative to control; format: functional; in short: as §1
UACC-62 = experiment: Antiproliferative activity against human UACC-62 cells assessed as cell growth inhibition at 10 uM incubated for 48 hrs by sulforhodamine B assay relative to control; format: functional; in short: as §1
T47D = experiment: Antiproliferative activity against human T47D cells assessed as cell growth inhibition at 10 uM incubated for 48 hrs by sulforhodamine B assay relative to control; format: functional; in short: as §1
HCT-15 = experiment: Antiproliferative activity against human HCT-15 cells assessed as cell growth inhibition at 10 uM incubated for 48 hrs by sulforhodamine B assay relative to control; format: functional; in short: as §2
OVCAR-8 = experiment: Antiproliferative activity against human OVCAR-8 cells assessed as cell growth inhibition at 10 uM incubated for 48 hrs by sulforhodamine B assay relative to control; format: functional; in short: as §1
PC-3 = experiment: Antiproliferative activity against human PC-3 cells assessed as cell growth inhibition at 10 uM incubated for 48 hrs by sulforhodamine B assay relative to control; format: functional; in short: as §1
K562 = experiment: Antiproliferative activity against human K562 cells assessed as cell growth inhibition at 10 uM incubated for 48 hrs by sulforhodamine B assay relative to control; format: functional; in short: as §1
DU-145 = experiment: Antiproliferative activity against human DU-145 cells assessed as cell growth inhibition at 10 uM incubated for 48 hrs by sulforhodamine B assay relative to control; format: functional; in short: as §2
RPMI-8226 = experiment: Antiproliferative activity against human RPMI-8226 cells assessed as cell growth inhibition at 10 uM incubated for 48 hrs by sulforhodamine B assay relative to control; format: functional; in short: as §1
U-251 = experiment: Antiproliferative activity against human U-251 cells assessed as cell growth inhibition at 10 uM incubated for 48 hrs by sulforhodamine B assay relative to control; format: functional; in short: as §1
CCRF-CEM = experiment: Antiproliferative activity against human CCRF-CEM cells assessed as cell growth inhibition at 10 uM incubated for 48 hrs by sulforhodamine B assay relative to control; format: functional; in short: as §3
MDA-MB-231 = experiment: Antiproliferative activity against human MDA-MB-231 cells assessed as cell growth inhibition at 10 uM incubated for 48 hrs by sulforhodamine B assay relative to control; format: functional; in short: as §1
UO-31 = experiment: Antiproliferative activity against human UO-31 cells assessed as cell growth inhibition at 10 uM incubated for 48 hrs by sulforhodamine B assay relative to control; format: functional; in short: as §1
NCI-H460 = experiment: Antiproliferative activity against human NCI-H460 cells assessed as cell growth inhibition at 10 uM incubated for 48 hrs by sulforhodamine B assay relative to control; format: functional; in short: as §1
A498 = experiment: Antiproliferative activity against human A498 cells assessed as cell growth inhibition at 10 uM incubated for 48 hrs by sulforhodamine B assay relative to control; format: functional; in short: as §3
HT-29 = experiment: Antiproliferative activity against human HT-29 cells assessed as cell growth inhibition at 10 uM incubated for 48 hrs by sulforhodamine B assay relative to control; format: functional; in short: as §1
786-0 = experiment: Antiproliferative activity against human 786-0 cells assessed as cell growth inhibition at 10 uM incubated for 48 hrs by sulforhodamine B assay relative to control; format: functional; in short: as §3

Q: Which logD at 1.417 h [1] does the source give for c1csc(-c2cn3ccnc3c(-c3ccc4ncn(C5CCCCC5)c4c3)n2)c1 here?
A: The logD at 1.417 h was 1.38.

Q: And the inhibition at 10 µM (SK-MEL-5)?
A: Its inhibition at 10 µM is 8.05%.

Q: And the inhibition at 10 µM (MOLT-4)?
A: Its inhibition at 10 µM is 30.8%.

Q: What about the inhibition at 10 µM (HL-60) of the same molecule?
A: Its inhibition at 10 µM is 26.6%.

Q: And the inhibition at 10 µM (MDA-MB-468)?
A: Its inhibition at 10 µM is 15.1%.

Q: And the inhibition at 10 µM (NCI-H23)?
A: Its inhibition at 10 µM is 5.95%.

Q: And the inhibition at 10 µM (NCI-H522)?
A: The inhibition at 10 µM was 13.2%.

Q: And the inhibition at 10 µM (KM12)?
A: The inhibition at 10 µM was 4.89%.

Q: And the inhibition at 10 µM (HCT-116)?
A: The inhibition at 10 µM was 21.1%.

Q: What about the inhibition at 10 µM (BT-549) of the same molecule?
A: Its inhibition at 10 µM is 12.2%.

Q: What about the inhibition at 10 µM (NCI-H226) of the same molecule?
A: The inhibition at 10 µM was 17.1%.

Q: What about the inhibition at 10 µM (A549) of the same molecule?
A: Its inhibition at 10 µM is 5.33%.

Q: What about the inhibition at 10 µM (LOX IMVI) of the same molecule?
A: Its inhibition at 10 µM is 1.07%.

Q: And the inhibition at 10 µM (HOP-92)?
A: Its inhibition at 10 µM is 32.5%.

Q: And the inhibition at 10 µM (SNB-75)?
A: The inhibition at 10 µM was 8.13%.

Q: What about the inhibition at 10 µM (SN12C) of the same molecule?
A: Its inhibition at 10 µM is 2.84%.

Q: What about the inhibition at 10 µM (SR) of the same molecule?
A: Its inhibition at 10 µM is 27.2%.

Q: And the inhibition at 10 µM (UACC-62)?
A: Its inhibition at 10 µM is 24.8%.

Q: And the inhibition at 10 µM (T47D)?
A: Its inhibition at 10 µM is 70.3%.

Q: And the inhibition at 10 µM (HCT-15)?
A: The inhibition at 10 µM was 2.33%.

Q: And the inhibition at 10 µM (OVCAR-8)?
A: Its inhibition at 10 µM is 9.34%.

Q: What about the inhibition at 10 µM (PC-3) of the same molecule?
A: Its inhibition at 10 µM is 49.1%.

Q: What about the inhibition at 10 µM (K562) of the same molecule?
A: The inhibition at 10 µM was 26.9%.

Q: What about the inhibition at 10 µM (DU-145) of the same molecule?
A: Its inhibition at 10 µM is 5.07%.

Q: And the inhibition at 10 µM (RPMI-8226)?
A: The inhibition at 10 µM was 52.3%.

Q: What about the inhibition at 10 µM (U-251) of the same molecule?
A: Its inhibition at 10 µM is 3.92%.

Q: And the inhibition at 10 µM (CCRF-CEM)?
A: The inhibition at 10 µM was 46.4%.

Q: And the inhibition at 10 µM (MDA-MB-231)?
A: The inhibition at 10 µM was 10.8%.

Q: And the inhibition at 10 µM (UO-31)?
A: The inhibition at 10 µM was 10.9%.

Q: What about the inhibition at 10 µM (NCI-H460) of the same molecule?
A: Its inhibition at 10 µM is 1.3%.

Q: What about the inhibition at 10 µM (A498) of the same molecule?
A: Its inhibition at 10 µM is 25%.

Q: What about the inhibition at 10 µM (HT-29) of the same molecule?
A: The inhibition at 10 µM was 0.09%.

Q: And the inhibition at 10 µM (786-0)?
A: Its inhibition at 10 µM is 4.1%.
